Laboratory results as given in ChEMBL document CHEMBL4715718, “Methyl Protodioscin, a Steroidal Saponin, Inhibits Neointima Formation in Vitro and in Vivo” (J Nat Prod, 2016).
Activity calls are given as the source filed them. No cut-off for these calls is given here.

Key:
[1] = Antiproliferative activity against rat A7r5 cells assessed as reduction in cell viability after 24 hrs by MTT assay; details: A7R5, 24 h
A7R5 [2] = assay: Induction of cell cycle arrest in rat A7r5 cells assessed as accumulation of cells at G0/G1 phase at 3 to 9 uM after 18 hrs by PI/RNase A staining based flow cytometric analysis; type: functional; details: dose 3-9 µM
A7R5 [3] = assay: Induction of apoptosis in rat A7r5 cells assessed as effect on Bax protein expression at 3 to 9 uM after 24 hrs by Western blot analysis; type: functional, cell-based; details: dose 3-9 µM
In short: (§1)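 Bax and Bcl-2 in A7r5 cells are immunoblotted after treatment (3, 6 and 9 μM, 24 h) in culture medium. Lysis in SDS/DTT/Tris buffer pH 6.8 at 95 °C, then SDS-PAGE and PVDF. Bands are given relative to the 10% FBS control, and the Bax/Bcl-2 ratio is computed. Triplicate; one-way ANOVA.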

A7R5 [4] = assay: Induction of apoptosis in rat A7r5 cells assessed as effect on Bcl2 protein expression at 3 to 9 uM after 24 hrs by Western blot analysis; type: functional, cell-based; details: dose 3-9 µM; in short: as §1
A7R5 [5] = assay: Induction of apoptosis in rat A7r5 cells assessed as effect on Bax/Bcl2 expression ratio at 3 to 9 uM measured after 24 hrs by Western blot analysis; type: functional, cell-based; details: dose 3-9 µM; in short: as §1
A7R5 [6] = assay: Induction of apoptosis in rat A7r5 cells assessed as change in sub-G1 phase at 3 to 9 uM after 24 hrs by PI/RNase A staining based flow cytometric analysis; type: functional, cell-based; details: dose 3-9 µM
In short: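 A7r5 cells were plated at 1.0 × 10^5 per 10 cm dish and exposed to graded concentrations in DMEM with 10% FBS. They were trypsinized, fixed in ice-cold 70% ethanol overnight at −20 °C, then stained with PI/Triton X-100/RNase A at 37 °C for at least 30 min in the dark. Sub-G1, G0/G1, S and G2/M fractions were read by FACScan. Control: 10% FBS; n = 3.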

Rattus norvegicus [7] = assay: Inhibition of neointima formation index of injured vessel in rat model of balloon injury induced neointimal hyperplasia at 3 to 6 uM administered as extravascular treatment and measured after 2 weeks by hematoxylin and eosin Y staining based histopathological analysis; type: functional; details: dose 3-6 µM
In short: (§2)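 Male rats (3–4 months, 300–350 g) were randomized into four groups: sham, balloon injury + PBS, and balloon injury + 3 μM or 6 μM compound. PBS or compound was given extravascularly in ice-cold 30% (w/v) pluronic F-127 gel. Arterial sections 5–10 μm thick (6 per block) were stained with hematoxylin and eosin Y. Intima, media and lumen areas and the intima/media ratio were measured by image analysis.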

Rattus norvegicus [8] = assay: Reduction in ADAM15 protein expression in VSMCs and injured arteries in rat model of balloon injury induced neointimal hyperplasia at 3 to 6 uM administered as extravascular treatment and measured after 2 weeks by Western blot analysis; type: functional; details: dose 3-6 µM
[9] = molecular target: T1, Disintegrin and metalloproteinase domain-containing protein 15 (Rattus norvegicus) (UniProt Q9QYV0); assay: Inhibition of ADAM15-mediated FAK phosphorylation in rat A7r5 cells at 3 to 9 uM after 24 hrs by western blot analysis; type: cell-based; details: dose 3-9 µM
T1 sequence (whole entry): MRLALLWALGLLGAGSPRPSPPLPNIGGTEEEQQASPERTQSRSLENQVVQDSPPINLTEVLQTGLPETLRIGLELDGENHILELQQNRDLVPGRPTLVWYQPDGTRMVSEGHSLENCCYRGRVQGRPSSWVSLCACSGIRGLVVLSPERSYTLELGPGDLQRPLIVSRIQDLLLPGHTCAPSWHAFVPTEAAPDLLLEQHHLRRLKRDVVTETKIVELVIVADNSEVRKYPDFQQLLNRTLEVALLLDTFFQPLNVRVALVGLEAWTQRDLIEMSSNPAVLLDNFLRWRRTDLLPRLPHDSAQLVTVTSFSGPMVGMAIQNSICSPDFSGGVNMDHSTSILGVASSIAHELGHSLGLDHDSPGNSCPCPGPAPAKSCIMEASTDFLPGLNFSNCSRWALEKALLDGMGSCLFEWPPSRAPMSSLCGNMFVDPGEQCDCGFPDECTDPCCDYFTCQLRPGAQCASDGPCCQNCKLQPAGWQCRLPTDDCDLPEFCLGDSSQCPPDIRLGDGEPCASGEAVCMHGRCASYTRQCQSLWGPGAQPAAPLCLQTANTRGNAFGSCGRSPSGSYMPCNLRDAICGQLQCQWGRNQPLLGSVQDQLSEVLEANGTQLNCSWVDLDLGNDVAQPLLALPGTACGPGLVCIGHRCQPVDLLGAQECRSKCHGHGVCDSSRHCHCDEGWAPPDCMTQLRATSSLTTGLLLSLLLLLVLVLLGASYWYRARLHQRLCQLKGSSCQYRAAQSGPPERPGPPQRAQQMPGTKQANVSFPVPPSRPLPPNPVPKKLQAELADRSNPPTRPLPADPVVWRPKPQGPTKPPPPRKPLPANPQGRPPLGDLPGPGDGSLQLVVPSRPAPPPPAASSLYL
In short: (§3)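 A7r5 rat aortic smooth muscle cells (DMEM, 10% FBS, 37 °C, 5% CO2) treated with 3, 6 or 9 μM in culture medium for 24 h. Lysed in 2% SDS/50 mM DTT/62.5 mM Tris-HCl pH 6.8 at 95 °C for 5 min. SDS-PAGE, PVDF transfer, 5% milk block, HRP secondary. Band expressed as % of control; mean ± SD, n = 3, one-way ANOVA.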

A7R5 [10] = assay: Down regulation of ERK2 expression in rat A7r5 cells at 3 to 9 uM after 24 hrs by Western blot analysis; type: functional, cell-based; details: dose 3-9 µM; in short: as §3
A7R5 [11] = assay: Down regulation of AKT expression in rat A7r5 cells at 3 to 9 uM after 24 hrs by Western blot analysis; type: functional, cell-based; details: dose 3-9 µM; in short: as §3
A7R5 [12] = assay: Down regulation of ADAM15 protein translational level in rat A7r5 cells at 9 uM after 24 hrs by Western blot analysis; type: functional, cell-based; in short: as §3
A7R5 [13] = assay: Down regulation of FAK expression in rat A7r5 cells at 3 to 9 uM after 24 hrs by Western blot analysis; type: functional, cell-based; details: dose 3-9 µM; in short: as §3
A7R5 [14] = assay: Down regulation of PI3K expression in rat A7r5 cells at 3 to 9 uM after 24 hrs by Western blot analysis; type: functional, cell-based; details: dose 3-9 µM; in short: as §3
A7R5 [15] = assay: Down regulation of ERK1 expression in rat A7r5 cells at 3 to 9 uM after 24 hrs by Western blot analysis; type: functional, cell-based; details: dose 3-9 µM; in short: as §3
A7R5 [16] = assay: Inhibition of cell migration in rat A7r5 cells at 6 to 9 uM after 16 hrs by crystal violet staining based transwell assay; type: functional; details: dose 6-9 µM
In short: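 Transwell, 8 μm pore: 1.2 × 10^4 A7r5 cells in the upper chamber attach for 2 h. The upper chamber then receives serum-free medium with compound, and the lower chamber 10% FBS medium with compound, for 16 h at 37 °C. Cells are fixed in formaldehyde, stained with crystal violet and counted in five random fields. Migration is given as % of control cell number.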

A7R5 [17] = assay: Inhibition of cell migration in rat A7r5 cells at 9 uM after 18 hrs by scratch wound healing assay; type: functional, cell-based
A7R5 [18] = assay: Down regulation of MMP-2 expression in rat A7r5 cells at 3 to 9 uM after 24 hrs by Western blot analysis; type: functional, cell-based; details: dose 3-9 µM; in short: as §3
A7R5 [19] = assay: Down regulation of MMP-9 expression in rat A7r5 cells at 3 to 9 uM after 24 hrs by Western blot analysis; type: functional, cell-based; details: dose 3-9 µM; in short: as §3
[20] = molecular target: T1, Disintegrin and metalloproteinase domain-containing protein 15 (Rattus norvegicus); assay: Inhibition of ADAM15-mediated MMP-9 activity in rat A7r5 cells at 6 uM after 24 hrs by gelatin zymography; type: cell-based
In short: (§4)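 Conditioned medium came from A7r5 cells (1.0 × 10^5 per 10 cm dish) held 24 h with the compound in DMEM/10% FBS. It ran under nonreducing conditions on 10% SDS-PAGE with 0.1% gelatin. Gels were washed in 2.5% Triton X-100 for 1 h, developed at 37 °C in pH 8.0 Tris/10 mM CaCl2 buffer, then Coomassie stained and destained. Clear bands were quantified as % of control; n = 3.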

[21] = molecular target: T1, Disintegrin and metalloproteinase domain-containing protein 15 (Rattus norvegicus); assay: Inhibition of ADAM15-mediated MMP-9 activity in rat A7r5 cells at 9 uM after 24 hrs by gelatin zymography; type: cell-based; in short: as §4
[22] = molecular target: T1, Disintegrin and metalloproteinase domain-containing protein 15 (Rattus norvegicus); assay: Inhibition of ADAM15-mediated PI3K phosphorylation in rat A7r5 cells at 3 to 9 uM after 24 hrs by western blot analysis; type: cell-based; details: dose 3-9 µM; in short: as §3
[23] = molecular target: T1, Disintegrin and metalloproteinase domain-containing protein 15 (Rattus norvegicus); assay: Inhibition of ADAM15-mediated AKT phosphorylation in rat A7r5 cells at 3 to 9 uM after 24 hrs by western blot analysis; type: cell-based; details: dose 3-9 µM; in short: as §3
[24] = molecular target: T1, Disintegrin and metalloproteinase domain-containing protein 15 (Rattus norvegicus); assay: Inhibition of ADAM15-mediated ERK phosphorylation in rat A7r5 cells at 3 to 9 uM after 24 hrs by western blot analysis; type: cell-based; details: dose 3-9 µM; in short: as §3
[25] = (§5) Inhibition of neointima formation of injured vessel in rat model of balloon injury induced neointimal hyperplasia assessed as area of intima at 3 uM administered as extravascular treatment and measured after 2 weeks by hematoxylin and eosin Y staining based histopathological analysis (reference value: 3346.4 +/-556.7 um2); type: functional; in short: as §2
[26] = as §5, with “of media” for “of intima”, “value: 1462.7 +/-393.9” for “value: 3346.4 +/-556.7”; type: functional; in short: as §2
[27] = as §5, with “of lumen” for “of intima”, “value: 6809.1 +/-820.8” for “value: 3346.4 +/-556.7”; type: functional; in short: as §2
[28] = (§6) Inhibition of neointima formation of injured vessel in rat model of balloon injury induced neointimal hyperplasia assessed as ratio of area of intima-to-media at 3 uM administered as extravascular treatment and measured after 2 weeks by hematoxylin and eosin Y staining based histopathological analysis (reference value: 1.98 +/-0.36); type: functional; in short: as §2
[29] = as §5, with “at 6” for “at 3”; type: functional; in short: as §2
[30] = as §5, with “of media” for “of intima”, “at 6” for “at 3”, “value: 1462.7 +/-393.9” for “value: 3346.4 +/-556.7”; type: functional; in short: as §2
[31] = as §5, with “of lumen” for “of intima”, “at 6” for “at 3”, “value: 6809.1 +/-820.8” for “value: 3346.4 +/-556.7”; type: functional; in short: as §2
[32] = as §6, with “at 6” for “at 3”; type: functional; in short: as §2

For `CO[C@]1(CC[C@@H](C)CO[C@@H]2O[C@H](CO)[C@@H](O)[C@H](O)[C@H]2O)O[C@H]2C[C@H]3[C@@H]4CC=C5C[C@@H](O[C@@H]6O[C@H](CO)[C@@H](O[C@@H]7O[C@@H](C)[C@H](O)[C@@H](O)[C@H]7O)[C@H](O)[C@H]6O[C@@H]6O[C@@H](C)[C@H](O)[C@@H](O)[C@H]6O)CC[C@]5(C)[C@H]4CC[C@]3(C)[C@H]2[C@@H]1C` [METHYLPROTODIOSCIN], the IC50 [1] was 9 µM, the Activity (A7R5 [2]) was “Active” and the Activity (A7R5 [3]) was “inactive”. For the same molecule, the Activity (A7R5 [4]) was “inactive”, the Activity (A7R5 [5]) was “inactive” and the Activity (A7R5 [6]) was “inactive”. For the same molecule, the inhibition (Rattus norvegicus [7]) was “Active”, the inhibition (Rattus norvegicus [8]) was “Active” and the inhibition [9] was “Active”. The inhibition (A7R5 [10]) was “Active”, the inhibition (A7R5 [11]) was “Active” and the inhibition (A7R5 [12]) was “Active”. For the same molecule, the inhibition (A7R5 [13]) was “Active”, the inhibition (A7R5 [14]) was “Active” and the inhibition (A7R5 [15]) was “Active”. For the same molecule, the inhibition (A7R5 [16]) was “Active”, the inhibition (A7R5 [17]) was “Active” and the inhibition (A7R5 [18]) was “Active”. The inhibition (A7R5 [19]) was “Active”, the inhibition [20] was “Active” and the inhibition [21] was “Active”. The inhibition [22] was “Active”, the inhibition [23] was “Active” and the inhibition [24] was “Active”. The Activity [25] was 1828.4 um2, the Activity [26] was 1902 um2 and the Activity [27] was 4730.4 um2. The Ratio [28] was 0.92, the Activity [29] was 912.4 um2 and the Activity [30] was 1164.2 um2. For the same molecule, the Activity [31] was 3076.6 um2 and the Ratio [32] was 0.34.
